One may read the pIC50 as the negative decadic logarithm of the IC50, by convention in mol/L. A lower pIC50 goes with a high IC50.

The source of these data is ChEMBL document CHEMBL1131448 (J Med Chem, 1998).

Each structure is given as a SMILES string. pIC50: −log10 of the molar value. Bounds are passed on as bounds.

One experiment concerns A-427. As to the kind of experiment: Antiproliferative activity measured against A427 human lung carcinoma. Format: functional, cell-based. Put shortly: (§1)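 Cells seeded 24 h before treatment (3000/well A427, MCF7mdr, K562adr; 1500/well PC-3) in DMEM with 10% heat-inactivated FCS, penicillin/streptomycin, 2 mM glutamine. Drug from DMSO (0.1% final) at 5 × 10^-13 to 1 × 10^-6 M final, 72 h exposure. Viability by WST-1 formazan colorimetry. Two experiments, eight determinations per concentration. IC50 by linear regression on linear part of sigmoid.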

The next experiment relates to MCF7. As to the kind of experiment: Antiproliferative activity measured against MCF-7-mdr cells. Format: functional, cell-based. The settings on record: Homo sapiens. Put shortly:
as §1

Experiment [1] deals with DNA topoisomerase 1 (Bos taurus). As to the kind of experiment: Effect on Topo-I-mediated relaxation of supercoiled pUC19 plasmid DNA in calf thymus at 100 uM.
A further experiment deals with K562. As to the kind of experiment: Antiproliferative activity measured against K562adr leukemia cells. Format: functional, cell-based. The settings on record: Homo sapiens. Put shortly: as §1
The next experiment concerns PC-3. As to the kind of experiment: Antiproliferative activity measured against PC-3 human prostate adenocarcinoma. Format: functional, cell-based. The settings on record: PC-3, Prostate gland. An outline of the steps:
as §1

In experiment [2] the test system is HT-29. As to the kind of experiment: Antitumor activity was measured on HT-29 xenografts after 0.16 mg/kg ip dose. The settings on record: route intraperitoneal. Format: functional, Homo sapiens. Put shortly:
(§2)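 Female NCr nu/nu athymic mice, 4-6 weeks old, given sc HT-29 cells (5 × 10^6/animal, left dorsum). Randomised at day 10 at about 175 mm³ mean tumour (5/treated group, 10 controls). Drug in DMSO (3%)/Tween 20 (2%)/0.9% NaCl given ip daily, 4 days on/3 off, ×3 (12 injections). Caliper volume (w²l)/2 three times weekly with body weight. T-C delay in days to reach 250% of starting volume.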

Experiment [3] deals with HT-29. As to the kind of experiment: Antitumor activity was measured on HT-29 xenografts after 0.625 mg/kg ip dose; toxic dose. The experiment is classed as functional, organism-based. Further details: dose 0.625 mg/kg. The settings on record: Homo sapiens. An outline of the steps: as §2
Experiment [4] has as its system HT-29. As to the kind of experiment: Antitumor activity was measured on HT-29 xenografts after 0.32 mg/kg ip dose. The experiment is classed as functional, Homo sapiens. The settings on record: route intraperitoneal. An outline of the steps: as §2
For experiment [5], the system named is HT-29. As to the kind of experiment: Antitumor activity was measured on HT-29 xenografts after 0.625 mg/kg ip dose. Format: functional, Homo sapiens. The settings on record: route intraperitoneal. An outline of the steps:
as §2

The subject of experiment [6] is HT-29. As to the kind of experiment: Antitumor activity was measured on HT-29 xenografts after 2.5 mg/kg ip dose; td =' toxic dose'. The settings on record: Homo sapiens. Format: functional, organism-based. Further details: dose 2.5 mg/kg. Put shortly:
as §2

In experiment [7] the test system is HT-29. As to the kind of experiment: Antitumor activity was measured on HT-29 xenografts after 1.25 mg/kg ip dose. Format: functional, Homo sapiens. The settings on record: route intraperitoneal. An outline of the steps: as §2
The subject of experiment [8] is HT-29. As to the kind of experiment: Antitumor activity was measured on HT-29 xenografts after 0.625 mg/kg ip dose; td = 'toxic dose'. Format: functional, organism-based. Further details: dose 0.625 mg/kg. The settings on record: Homo sapiens. Put shortly:
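Female NCr nu/nu athymic mice, 4-6 weeks old, bearing sc HT-29 tumours (5 × 10⁶ cells, left dorsal surface). Dosing began at about 175 mm³ (day 10), 5 mice per group and 10 controls. Drug given ip in DMSO (3%)/Tween 20 (2%)/0.9% NaCl, daily 4 days on/3 off, three cycles. Calipers three times weekly; T-C growth delay in days to reach 250% of starting volume.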

For experiment [9], the system named is HT-29. As to the kind of experiment: Antitumor activity was measured on HT-29 xenografts after 1.25 mg/kg ip dose; td = ' toxic dose'. The experiment is classed as functional, organism-based. Further details: dose 1.25 mg/kg. The settings on record: Homo sapiens. An outline of the steps: as §2

`CCC1(O)CC(=O)OCc2c1cc1n(c2=O)Cc2cc3ccccc3nc2-1` (stereo unspecified): the pIC50 with A-427 was 7.92; with MCF7, 7.68; with K562 it was 7.33; with PC-3, 7.22. Besides, the Relaxed DNA in experiment [1] stood at 60%.

As for `CCC1(O)CC(=O)OCc2c1cc1n(c2=O)Cc2cc3cc(C)c(F)cc3nc2-1` (stereo unspecified), the Tumor growth delay in the experiment on HT-29 [2] is 4 days; with HT-29 [3] it was “Toxic”; in the experiment on HT-29 [4], 7 days. The negative logarithm of the IC50 (pIC50) is 12.09 in the experiment on A-427, 11.00 with MCF7, 7.85 in the experiment with K562 and over 12.00 in the experiment with PC-3. This molecule came in with a Relaxed DNA in experiment [1] of 18%.

With `COc1cccc2c1C(=O)c1c(O)c3c(c(O)c1C2=O)C[C@@](O)(C(=O)CO)C[C@@H]3O[C@H]1C[C@H](N)[C@H](O)[C@H](C)O1` [DOXORUBICIN], the negative logarithm of the IC50 (pIC50) with K562 is 4.82; in the experiment on PC-3 it was 6.41.

In the case of `CCC1(O)CC(=O)OCc2c1cc1n(c2=O)Cc2cc3cc4c(cc3nc2-1)OCO4` (stereo unspecified), the negative logarithm of the IC50 (pIC50) was 9.21 in the experiment with A-427, 9.26 in the experiment on MCF7, 7.43 in the experiment with K562 and over 12.00 in the experiment with PC-3. The molecule further yielded a Relaxed DNA in [1] of 58%.

As to `CC[C@@]1(O)C(=O)OCc2c1cc1n(c2=O)Cc2cc3c(CN(C)C)c(O)ccc3nc2-1` [TOPOTECAN], the pIC50 in the experiment with A-427 was 7.31; in the experiment on MCF7, 6.38; in the experiment with K562, 5.96; with PC-3, 6.80.

Take `CCC1(O)CC(=O)OCc2c1cc1n(c2=O)Cc2cc3cc4c(cc3nc2-1)OCCO4` (stereo unspecified): the Relaxed DNA in experiment [1] was found to be 50%.

As to `CCc1c2c(nc3ccccc13)-c1cc3c(c(=O)n1C2)COC(=O)CC3(O)CC` (stereo unspecified), the figures for the negative-log IC50 (pIC50) with MCF7, in the experiment with K562 and in the experiment with PC-3 were 7.68, 7.48 and 7.55, respectively. In addition, in experiment [1], the Relaxed DNA came out at 34%.

Take `CC[C@@]1(O)CC(=O)OCc2c1cc1n(c2=O)Cc2cc3ccccc3nc2-1`: in experiment [1], the Relaxed DNA turned out to be 45%.

Consider `COc1cc([C@@H]2c3cc4c(cc3[C@@H](O[C@@H]3O[C@@H]5CO[C@@H](C)O[C@H]5[C@H](O)[C@H]3O)[C@H]3COC(=O)[C@H]23)OCO4)cc(OC)c1O` [ETOPOSIDE], for which the negative-log IC50 (pIC50) with MCF7 is 4.17; in the experiment on PC-3 it was 5.64.

On to `CC[C@]1(O)CC(=O)OCc2c1cc1n(c2=O)Cc2cc3ccccc3nc2-1`, for which the Relaxed DNA in [1] is 100%.

On to `CCC1(O)CC(=O)OCc2c1cc1n(c2=O)Cc2cc3cc(F)c(Cl)cc3nc2-1` (stereo unspecified), for which the pIC50 in the experiment on A-427 was 10.64; in the experiment on MCF7, 8.77; in the experiment with K562, 7.70; in the experiment on PC-3 it was 7.92. The Tumor growth delay is 2 days with HT-29 [5], “Toxic dose” in the experiment with HT-29 [6], 7 days with HT-29 [7] and 1 days in the experiment on HT-29 [4]. The Relaxed DNA in [1] came to 61%.

For `CCC1(O)CC(=O)OCc2c1cc1n(c2=O)Cc2cc3cc(F)ccc3nc2-1` (stereo unspecified), the pIC50 in the experiment with A-427 was 8.11; in the experiment on K562, 7.20; with PC-3, 9.24. The molecule also had a Relaxed DNA in experiment [1] of 47%.

Turning to `CCC1(O)CC(=O)OCc2c1cc1n(c2=O)Cc2cc3cc(OC)c(F)cc3nc2-1` (stereo unspecified), the values for the Tumor growth delay with HT-29 [2], in the experiment with HT-29 [3] and with HT-29 [4] were 4 days, “Toxic” and 12 days, respectively. Besides, the pIC50 was 11.08 with A-427, 8.66 with MCF7, 7.74 in the experiment with K562 and over 12.00 with PC-3. The molecule also displayed a Relaxed DNA in experiment [1] of 26%.

On to `CCC1(O)CC(=O)OCc2c1cc1n(c2=O)Cc2cc3cc(F)c(F)cc3nc2-1` (stereo unspecified), for which the values for the Tumor growth delay with HT-29 [2], with HT-29 [8] and with HT-29 [4] were 8 days, “Toxic dose” and 25 days, respectively. In addition, the pIC50 in the experiment with A-427 is 10.00; with K562, 7.18; in the experiment on PC-3, 12.00. In addition, the Relaxed DNA in experiment [1] turned out to be 56%.

Consider `CC[C@@]1(O)C(=O)OCc2c1cc1n(c2=O)Cc2cc3ccccc3nc2-1` [CAMPTOTHECIN], for which the pIC50 in the experiment on A-427 was 7.62; in the experiment on MCF7, 8.51; in the experiment with K562, 7.24; in the experiment on PC-3 it was 7.24. Further, the Tumor growth delay in the experiment on HT-29 [5] is 4 days; with HT-29 [9], “Toxic”.

On to `CCC1(O)CC(=O)OCc2c1cc1n(c2=O)Cc2cc3cc(C)c(Cl)cc3nc2-1` (stereo unspecified), for which the pIC50 with A-427 is 10.51; in the experiment with K562, 8.54; in the experiment with PC-3 it was 8.44. Besides, in experiment [1], the Relaxed DNA came to 59%.

`CCC1(O)CC(=O)OCc2c1cc1n(c2=O)Cc2cc3cc(Cl)ccc3nc2-1` (stereo unspecified): the pIC50 is 9.44 with A-427, 8.89 with MCF7, 8.59 with K562 and 7.74 in the experiment with PC-3. The molecule also displayed a Relaxed DNA in experiment [1] of 57%.
